Results: ChEMBL document CHEMBL4334446, “Evaluating the effects of fluorine on biological properties and metabolic stability of some antitubulin 3-substituted 7-phenyl-pyrroloquinolinones” (Eur J Med Chem, 2019)

Key:
[1] = Stability in phosphate buffer at pH 7.4 at 10 uM incubated for 30 mins by HPLC analysis; assay type: physicochemical; settings: pH 7.4, 0.5 h
In short: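 No microsomes or NADPH: compound (10 μM final) held in 0.1 M KH₂PO₄ pH 7.4 at 37 °C. Samples taken at 0 and 30 min, quenched with ice-cold acetonitrile, centrifuged, analysed by HPLC with fluorescence detection. Percent parent remaining relative to 0 min; mean ± SD, n = 3.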

[2] = Selectivity ratio of GI50 for PHA-stimulated human PBL cells to GI50 for human Jurkat cells incubated for 72 hrs by MTT assay
In short: (§1)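 Leukemia cells (CEM, DND-41, Jurkat) were grown in RPMI-1640 at 8×10³ cells/well and left 18 h. Donor PBL were gradient-separated, held overnight, and non-adherent cells set at 5×10^5 cells/mL with 2.5 µg/mL PHA. Both were exposed 72 h at 37 °C to graded compound concentrations, read by MTT. The ratio is PBL GI50 over leukemia GI50.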

RS4-11 = test: Growth inhibition of human RS4:11 cells incubated for 72 hrs by MTT assay; assay type: functional; settings: RS4-11, 72 h
In short: (§2)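 Leukemia lines were grown in RPMI-1640; the CEM^Vbl-100 medium also contained 100 ng/mL vinblastine. Cells were seeded at 8 × 10³ per well and left 18 h at 37 °C, 5% CO2. Medium was then replaced with fresh medium holding graded compound concentrations (DMSO stocks), in triplicate, for 72 h. Viability was read by MTT, and GI50 = concentration inhibiting proliferation 50%.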

HeLa = test: Growth inhibition of human HeLa cells incubated for 72 hrs by MTT assay; assay type: functional
[3] = Selectivity ratio of GI50 for human PBL cells to GI50 for human DND41 cells incubated for 72 hrs by MTT assay
In short: as §1, with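 “overnight in RPMI-1640/10% FBS,” for “overnight,”, “without PHA (resting).” for “with 2.5 µg/mL PHA.”, “h” for “h at 37 °C”, “graded” for “graded compound”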

[4] = Growth inhibition of human PBL cells incubated for 72 hrs by MTT assay; assay type: cell-based; settings: PBL cells (peripheral blood lymphocytes)
In short: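 PBL from healthy donors were isolated on a Lymphoprep gradient, held overnight in RPMI-1640 with 10% FBS, and the non-adherent cells resuspended at 5 × 10^5 cells/mL. Proliferating cultures got 2.5 µg/mL PHA; resting cultures got none. Compound was added at several concentrations for 72 h and viability read by MTT. GI50 reported as mean ± SEM of three experiments.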

[5] = Selectivity ratio of GI50 for human PBL cells to GI50 for human CEM cells incubated for 72 hrs by MTT assay; assay type: functional
In short: as §1, with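 “overnight in RPMI-1640/10% FBS,” for “overnight,”, “without PHA (resting).” for “with 2.5 µg/mL PHA.”, “h” for “h at 37 °C”, “graded” for “graded compound”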

[6] = Metabolic stability in human liver microsomes at 10 uM incubated for 15 mins in presence of NADPH and non-selective CYP inhibitor quercetin by HPLC analysis; assay type: ADME, Microsome; settings: 0.25 h
In short: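 Compound (10 µM) was incubated 0 and 15 min at 37 °C with pooled HLMs and 1 mM NADPH in 0.1 M KH2PO4 pH 7.4, with or without 100 µM quercetin. Parent remaining was measured by HPLC-fluorescence relative to 0 min; mean ± SD, n = 3.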

[7] = Selectivity ratio of GI50 for human PBL cells to GI50 for human Jurkat cells incubated for 72 hrs by MTT assay
In short: as §1, with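 “overnight in RPMI-1640/10% FBS,” for “overnight,”, “without PHA (resting).” for “with 2.5 µg/mL PHA.”, “h” for “h at 37 °C”, “graded” for “graded compound”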

[8] = Metabolic stability in human liver microsomes assessed as half life at 10 uM incubated for 30 mins in presence of NADPH by HPLC analysis; assay type: ADME, Microsome
In short: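 Compound (10 µM) was incubated at 37 °C with 0.5 mg/mL pooled HLMs and 1 mM NADPH in 0.1 M KH2PO4 pH 7.4, sampled at 0, 2, 5, 15 and 30 min. Controls without NADPH, or buffer only, ran 0 and 30 min. Parent was quantified by HPLC-fluorescence as % of the 0 min level, n = 3. t1/2 = 0.693/k, with k from regression of ln % remaining versus time.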

[9] = Selectivity ratio of GI50 for PHA-stimulated human PBL cells to GI50 for human CEM cells incubated for 72 hrs by MTT assay; in short: as §1
Tubulin (Bos taurus) = Tubulin (Bos taurus) (UniProt Q6B856+Q862L2+Q862F3); test: Inhibition of [3H]colchicine binding to bovine brain tubulin at 5 uM relative to control
In short: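 Bovine brain tubulin at 1 µM was incubated with 5 µM [3H]colchicine and the test compound at 5 µM. Inhibition of colchicine binding was measured relative to a control.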

Jurkat = test: Growth inhibition of human Jurkat cells incubated for 72 hrs by MTT assay; assay type: functional; in short: as §2
HL-60 = test: Growth inhibition of human HL60 cells incubated for 72 hrs by MTT assay; assay type: functional; settings: HL-60, 72 h; in short: as §2
[10] = Growth inhibition of multidrug-resistant human CEM/VBL100 cells incubated for 72 hrs by MTT assay; assay type: functional; settings: CEM/VBL100, 72 h; in short: as §2
[11] = Metabolic stability in human liver microsomes at 10 uM incubated for 30 mins in phosphate buffer at pH 7.4 by HPLC analysis; assay type: ADME, Microsome; settings: pH 7.4, 0.5 h
In short: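 Test compound (10 μM, final) incubated at 37 °C with pooled mixed-gender HLMs (0.5 mg/mL) in 0.1 M KH₂PO₄ pH 7.4 without NADPH. Sampled at 0 and 30 min, quenched with ice-cold acetonitrile, centrifuged, supernatant analysed by HPLC with fluorescence detection (ex 344/em 493 nm). Percent remaining calculated from peak area relative to 0 min; mean ± SD, n = 3.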

HT-29 = test: Growth inhibition of human HT-29 cells incubated for 72 hrs by MTT assay; assay type: functional; settings: HT-29, 72 h
MCF7 = test: Growth inhibition of human MCF7 cells incubated for 72 hrs by MTT assay; assay type: functional; settings: MCF7, 72 h
[12] = Time-dependent metabolic stability in human liver microsomes at 10 uM incubated for 30 mins in presence of NADPH by HPLC analysis; assay type: ADME, Microsome; settings: 0.5 h
In short: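 Pooled mixed-gender HLMs (0.5 mg/mL) plus 1 mM NADPH in 0.1 M KH₂PO₄ pH 7.4, compound 10 μM final, 37 °C. Reaction started with microsomes after 3-min equilibration. Stopped with ice-cold acetonitrile at 0, 2, 5, 15, 30 min, then HPLC-fluorescence of supernatant. Percent remaining vs 0 min (mean ± SD, n = 3). Half-life = 0.693/k from linear regression of Ln % remaining vs time.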

Tubulin = Tubulin (Bos taurus, UniProt Q6B856+Q862L2+Q862F3); test: Inhibition of bovine brain tubulin polymerization preincubated for 15 mins followed by GTP addition and measured for 20 mins by turbidimetry-based spectrophotometric method
In short: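 Bovine brain tubulin (10 µM) was preincubated with varying compound concentrations in 0.8 M monosodium glutamate, pH 6.6, for 15 min at 30 °C, then cooled to 0 °C. GTP was added to 0.4 mM final and the mix warmed to 30 °C. Turbidity was followed at 350 nm. IC50 = concentration inhibiting extent of assembly 50% after 20 min.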

CCRF-CEM = test: Growth inhibition of human CEM cells incubated for 72 hrs by MTT assay; assay type: functional; in short: as §2

Stability [1] | GI50 (RS4-11) | GI50 (HeLa) | Stability [6] | half-life at 10 µM [8] | inhibition (Tubulin (Bos taurus)) | GI50 (Jurkat) | GI50 (HL-60) | Stability [11] | GI50 (HT-29) | GI50 (MCF7) | Stability [12] | IC50 (Tubulin) | SMILES | RatioGI50 [2] | RatioGI50 [3] | GI50 at 72 h [4] | RatioGI50 [5] | RatioGI50 [7] | RatioGI50 [9] | GI50 [10] | also measured
Stable | 0.09 nM | 1.2 nM | Stable | 11.4 min | 77% | 0.19 nM | 0.17 nM | Stable | 1.1 nM | 247 nM | Unstable | 0.96 µM | CCn1ccc2c3c(=O)cc(-c4ccccc4F)[nH]c3ccc21 | 10000 - 30000 | 10000 - 30000 | 28 µM | 10000 - 30000 | 10000 - 30000 | 10000 - 30000 | 1.1 nM | GI50 (CCRF-CEM): 3.1 nM
Stable | 2 nM | 11 nM | Stable | 17.3 min | 73% | 0.5 nM | 0.5 nM | Stable | 32 nM | 40 nM | Unstable | 0.57 µM | CCn1ccc2c3c(=O)cc(-c4ccccc4)[nH]c3ccc21 | 10000 - 30000 | 10000 - 30000 | > 100 µM | 10000 - 30000 | 10000 - 30000 | 10000 - 30000 | 4 nM | GI50 (CCRF-CEM): 14 nM
